In brackets after ≈: the same amount, converted by molar mass. Activity calls are given as the source filed them. No cut-off for these calls is given here.
Assays:
Plasmodium falciparum [1] = experiment: Antiplasmodial activity against blood stage of drug-sensitive Plasmodium falciparum D6; format: functional
Summary of the method: (§1)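 Blood-stage parasites tested in a dose-response growth inhibition assay; values reported in ng/ml.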

HFF = experiment: Cytotoxicity against HFF after 72 hrs by WST-1 assay; format: cell-based; settings: human
Summary of the method: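 Uninfected human foreskin fibroblast host cells were incubated with compounds for 72 h. Viability was then assessed by WST-1 staining. The effect of DMSO levels in the culture medium was assessed alongside.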

[2] = target: T1, Enoyl-acyl carrier reductase (Toxoplasma gondii, UniProt Q6UCJ9); experiment: Inhibition of Toxoplasma gondii enoyl acyl-carrier protein reductase
T1 sequence (Q6UCJ9 whole entry): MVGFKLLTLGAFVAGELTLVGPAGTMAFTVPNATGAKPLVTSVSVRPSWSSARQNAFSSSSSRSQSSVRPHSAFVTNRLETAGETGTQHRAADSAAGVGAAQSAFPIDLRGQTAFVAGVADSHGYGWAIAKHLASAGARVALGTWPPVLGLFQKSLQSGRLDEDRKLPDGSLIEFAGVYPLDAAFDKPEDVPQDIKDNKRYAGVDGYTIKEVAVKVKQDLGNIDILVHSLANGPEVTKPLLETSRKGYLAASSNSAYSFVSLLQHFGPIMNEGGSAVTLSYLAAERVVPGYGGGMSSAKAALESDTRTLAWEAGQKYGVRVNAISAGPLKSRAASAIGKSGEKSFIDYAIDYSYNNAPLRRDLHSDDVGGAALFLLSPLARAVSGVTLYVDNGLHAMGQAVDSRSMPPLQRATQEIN

[3] = target: T2, Enoyl-acyl carrier reductase (Toxoplasma gondii) (UniProt Q6UCJ9); experiment: Inhibition of Toxoplasma gondii enoyl acyl-carrier protein reductase at 1 uM
T2 sequence (whole entry): T1 sequence (Q6UCJ9 whole entry)

Toxoplasma gondii [4] = experiment: Antiparasitic activity against tachyzoite of Toxoplasma gondii RH expressing yellow fluorescent protein infected in human foreskin fibroblasts after 72 hrs by fluorescence assay
Toxoplasma gondii [5] = experiment: Antiparasitic activity against tachyzoite of Toxoplasma gondii RH expressing yellow fluorescent protein infected in human foreskin fibroblasts after 72 hrs by bacterial beta-galactosidase reporter gene assay; format: functional
Plasmodium falciparum [6] = experiment: Antiplasmodial activity against blood stage of drug-resistant Plasmodium falciparum TM91C235; format: functional; summary of the method: as §1

SMILES	Activity (Plasmodium falciparum [1])	Activity (HFF) [µM]	IC50 [2] [nM]	inhibition [3] [%]	MIC50 (Toxoplasma gondii [4]) [µM]	MIC50 (Toxoplasma gondii [5]) [µM]	Activity (Plasmodium falciparum [6])
CCCc1cc(-c2ccc(Oc3ccc(CNC(=O)c4cc(C)on4)cc3O)c(Cl)c2)no1	>10000 ng/mL	> 10	137	89	4 (≈ 1.87 µg/mL)	–	–
Cc1cc(C(=O)NCc2ccc(Oc3ccc(Cl)cc3Cl)c(O)c2)no1	–	–	19	–	–	–	–
N#Cc1ccc(Oc2ccc(-c3cc(CCO)on3)cc2Cl)c(O)c1	>10000 ng/mL	> 10	34	94	–	8 (≈ 2.85 µg/mL)	–
Oc1cc(Cl)ccc1Oc1ccc(Cl)cc1Cl [TRICLOSAN]	inactive	> 10	–	98	5 (≈ 1.45 µg/mL)	–	inactive
CCCc1cc(-c2ccc(Oc3ccc(C#N)cc3O)c(Cl)c2)no1	> 2440 ng/mL	> 10	29	94	–	4 (≈ 1.42 µg/mL)	inactive

Source: ChEMBL document CHEMBL2390941 (Bioorg Med Chem Lett, 2013)
